# According to PMC3049929 (Journal of medicinal chemistry, 2008):
# Tests used:
# [1] = system: P. falciparum 3D7 (chloroquine-sensitive); details: strain 3D7, infected erythrocytes; previously published data ref 26, 27; cited from earlier work
# [2] = system: P. falciparum K1 (chloroquine-resistant, pyrimethamine-resistant); details: strain K1, infected erythrocytes; previously published data ref 26, 27; cited from earlier work
# [3] = system: P. falciparum 3D7 (chloroquine-sensitive); assay type: cell-based; details: Plasmodium falciparum, 3D7, Erythrocyte, 48 h, read-out: ED50 (nM) 3D7
# How it was run: (§1)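 Parasites cultured in type A+ human erythrocytes (2% hematocrit) in RPMI-1640 with 20% heat-inactivated type A+ human plasma, under 5% CO2/5% O2/90% N2. Test compound in DMSO added to culture at 0.5% parasitemia and 0.5% hematocrit. Incubated 37 °C for 48 h, then [8-3H]hypoxanthine (0.3 µCi) added for a further 24 h. Cells harvested to filter mats and counted by β-scintillation. Uninfected-erythrocyte background subtracted; DMSO-only wells taken as 100% growth. ED50 from linear regression of incorporation vs concentration.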
# [4] = system: P. falciparum K1 (chloroquine-resistant, pyrimethamine-resistant); assay type: cell-based; details: Plasmodium falciparum, K1, Erythrocyte, 48 h, read-out: ED50 (nM) K1
# How it was run: as §1
# [5] = molecular target: PfPFT (P. falciparum protein farnesyltransferase) (Plasmodium falciparum, UniProt Q5EI73+Q5EI74); assay: PfPFT [3H] scintillation proximity assay; assay type: biochemical; details: for inhibition at 0.05 µM: read-out: Inhibition of PfFTase (%) 50 nM; for Inhibition of PfFTase (%) 50 nM: 50 nM inhibitor concentration
SMILES,IC50 [4] [nM],inhibition at 0.05 µM [5] [%],further results
Cn1cnc(S(=O)(=O)N(CCN(Cc2cncn2C)c2ccc(C#N)cc2)Cc2ccccc2)c1 [1a],,,ED50 (nM) 3D7 [1]: 349 nM; ED50 (nM) K1 [2]: 375 nM
Cc1ccccc1CN(CCN(Cc1cncn1C)c1ccc(C#N)cc1)S(=O)(=O)c1cn(C)cn1 [1b],,,ED50 (nM) 3D7 [1]: 93 nM; ED50 (nM) K1 [2]: 150 nM
Cn1cnc(S(=O)(=O)N(CCN(Cc2cncn2C)c2ccc(C#N)cc2)CC2CCN(c3ncccn3)CC2)c1 [1e],,,ED50 (nM) 3D7 [1]: 130 nM; ED50 (nM) K1 [2]: 85 nM
"Cc1ccccc1CN(CC(C)(C)N(Cc1cncn1C)c1ccc(C#N)cc1)S(=O)(=O)c1cn(C)cn1 [3b, [N-(2-Methylbenzyl)-N-{(4-cyanophenyl)(3-methyl-3H-imidazol-4-ylmethyl)amino}-2,2-dimethylethyl]-1-methyl-1H-imidazole-4-sulfonamide]",75,,IC50 [3]: 210 nM
"Cn1cnc(S(=O)(=O)N(CC2CCN(C(=O)OC(C)(C)C)CC2)CC(C)(C)N(Cc2cncn2C)c2ccc(C#N)cc2)c1 [3d, [N-(N-tert-Butoxycarbonylpiperidin-4-ylmethyl)-N-{(4-cyanophenyl)(3-methyl-3H-imidazol-4-ylmethyl)amino}-2,2-dimethylethyl]-1-methyl-1H-imidazole-4-sulfonamide]",250,,IC50 [3]: 400 nM
"Cn1cnc(S(=O)(=O)N(CC2CCN(c3ncccn3)CC2)CC(C)(C)N(Cc2cncn2C)c2ccc(C#N)cc2)c1 [3e, [N-{N-(2-Pyrimidinyl)-piperidin-4-ylmethyl}-N-{(4-cyanophenyl)(3-methyl-3H-imidazol-4-ylmethyl)amino}-2,2-dimethylethyl]-1-methyl-1H-imidazole-4-sulfonamide]",75,,IC50 [3]: 180 nM
"Cn1cnc(S(=O)(=O)N(CC(=O)N(Cc2cncn2C)c2ccc(C#N)cc2)Cc2ccccc2)c1 [4a, 2-[Benzyl(1-methyl-1H-imidazole-4-sulfonyl)amino]-N-(4-cyanophenyl)-N-(3-methyl-3H-imidazol-4-ylmethyl)acetamide]",,0,
"Cn1cnc(S(=O)(=O)N(CC(=O)N(Cc2cncn2C)c2ccc(C#N)cc2)CC2CCN(C(=O)OC(C)(C)C)CC2)c1 [4d, 2-[(N-tert-Butoxycarbonylpiperidin-4-ylmethyl)(1-methyl-1H-imidazole-4-sulfonyl)amino]-N-(4-cyanophenyl)-N-(3-methyl-3H-imidazol-4-ylmethyl)acetamide]",,0,
"Cn1cnc(S(=O)(=O)N(CCC(=O)N(Cc2cncn2C)c2ccc(C#N)cc2)Cc2ccccc2)c1 [5a, 3-[Benzyl-(1-methyl-1H-imidazole-4-sulfonyl)amino]-N-(4-cyanophenyl)-N-(3-methyl-3H-imidazol-4-ylmethyl)propanamide]",,0,
"Cn1cnc(S(=O)(=O)N(CCC(=O)N(Cc2cncn2C)c2ccc(C#N)cc2)CC2CCN(C(=O)OC(C)(C)C)CC2)c1 [5d, 3-[(N-tert-Butoxycarbonylpiperidin-4-ylmethyl)(1-methyl-1H-imidazole-4-sulfonyl)amino]-N-(4-cyanophenyl)-N-(3-methyl-3H-imidazol-4-ylmethyl)propanamide]",,0,
"Cn1cnc(S(=O)(=O)N(CC2CCN(C(=O)OC(C)(C)C)CC2)[C@H]2CC[C@@H](N(Cc3cncn3C)c3ccc(C#N)cc3)CC2)c1 [10d, (±)-[N-(N-tert-Butoxycarbonylpiperidin-4-ylmethyl)-N-{cis-4-[(4-cyanophenyl)(3-methyl-3H-imidazol-4-ylmethyl)amino]cyclohexyl}]-1-methyl-1H-imidazole-4-sulfonamide]",650,0,Inhibition of PfFTase (%) 50 nM [5]: no inhibitory activity
"Cn1cnc(S(=O)(=O)N(CC2CCN(C(=O)OC(C)(C)C)CC2)[C@H]2CC[C@H](N(Cc3cncn3C)c3ccc(C#N)cc3)CC2)c1 [11d, (±)-[N-(N-tert-Butoxycarbonylpiperidin-4-ylmethyl)-N-{trans-4-[(4-cyanophenyl)(3-methyl-3H-imidazol-4-ylmethyl)amino]cyclohexyl}]-1-methyl-1H-imidazole-4-sulfonamide]",1200,0,Inhibition of PfFTase (%) 50 nM [5]: no inhibitory activity
